Key:
[1] = Ratio of IC50 value determined in L1210 cell lines to the IC50 value determined in DFMO treated L1210 cell lines was evaluated; type: functional
CHO-MG (Chinese hamster) = test: Cytotoxicity in CHO-MG cell lines; settings: Cricetulus griseus
CHO (Chinese hamster) = test: Cytotoxicity in CHO cell lines; settings: Cricetulus griseus
L1210 [2] = test: Cytotoxicity in DFMO treated L1210 cell lines; type: functional, cell-based; settings: Mus musculus
Procedure, shortened: (§1)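 L1210 murine leukemia cells, early to mid log phase, in RPMI with 10% FCS, glutamine, antibiotics and 2 mM aminoguanidine at 37 °C, 5% CO2. Cells were seeded at 5 × 10^4 cells/mL with drug added at seeding. For line 3, DFMO at 5 mM was present in the medium from drug addition. After 48 h of exposure, growth was read as MTT formazan absorbance at 540 nm.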

[3] = Ratio of IC50 value determined in CHO-MG cell lines to the IC50 value determined in CHO cell lines was evaluated
L1210 [4] = test: Cytotoxicity in L1210 cell lines; type: functional, cell-based; settings: Mus musculus; procedure, shortened: as §1

Compound | Ratio [1] | IC50 (CHO-MG (Chinese hamster)) [µM] | IC50 (CHO (Chinese hamster)) [µM] | IC50 (L1210 [2]) [µM] | Ratio [3] | IC50 (L1210 [4]) [nM]
Cl.Cl.NCCCCCCCCNCc1c2ccccc2cc2ccccc12 | 0.7 | 4.9 | 4.9 | 4.6 | 1 | 3000
Cl.Cl.NCCCCNCc1c2ccccc2cc2ccccc12 | 0.7 | 7.6 | 7.7 | – | – | –
Cl.NCCCCNCCCCNCc1cccc2ccccc12 | 1.1 | > 100 | 0.6 | – | – | –
Cl.NCCCCNCCCCNCc1c2ccccc2cc2ccccc12 | 2 | 66.7 | 0.45 | – | – | –
Cl.NCCCCNCCCCNCc1ccccc1 | 0.1 | – | – | 421 | – | –
Cl.NC1CCC(NCCCCNCc2c3ccccc3cc3ccccc23)CC1 (stereo unspecified) | 1.4 | 17.4 | 2.5 | 0.7 | 7 | 1000
CCCCNCc1c2ccccc2cc2ccccc12.Cl | 0.7 | 11.2 | 10.5 | – | – | –
Cl.Cl.NCCOCCOCCNCc1c2ccccc2cc2ccccc12 | 0.7 | 15.9 | 12.6 | 17 | 1.3 | 11300
Cl.NCCCNCCCCNCc1c2ccccc2cc2ccccc12 | 2 | 9.5 | 0.4 | – | 24 | –
Cl.NCC(O)CNCCCCNCc1c2ccccc2cc2ccccc12 (stereo unspecified) | 0.7 | 9.5 | 9.1 | 2.3 | 1 | 1500
Cl.NCCCCNCCCCNCc1ccc2ccc3cccc4ccc1c2c34 | 1.1 | 15.5 | 0.46 | 0.36 | – | –

Source: ChEMBL document CHEMBL1145903, “Defining the molecular requirements for the selective delivery of polyamine conjugates into cells containing active polyamine transporters” (J Med Chem, 2003)
